Data as given in ChEMBL document CHEMBL1150273, “Aza-peptidyl Michael acceptors. A new class of potent and selective inhibitors of asparaginyl endopeptidases (legumains) from evolutionarily diverse pathogens” (J Med Chem, 2008).
pIC50: −log10 of the molar value. Blank lines part the entries; values can stand above or below the compound they belong to. Active and inactive are the calls of the source. The rule behind the calls is not given here.

Legend:
Sus scrofa = species on record: Sus scrofa; test: Inhibition of pig AE assessed as ratio of pseudo-first-order inhibition rate constant to inhibitor concentration
Summary of the method: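 Pig AE in 39.5 mM citric acid, 121 mM Na2HPO4, 1 mM EDTA, 0.1% CHAPS, 0.015% Brij, 1 mM DTT.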

Schistosoma mansoni [1] = test: Inhibition of Schistosoma mansoni AE assessed as ratio of pseudo-first-order inhibition rate constant to inhibitor concentration
Summary of the method: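 Autoactivated recombinant SmAE added to six inhibitor concentrations (0–1 µM final) in 0.1 M citrate phosphate, 2 mM DTT, pH 6.8 with 20 µM Cbz-Ala-Ala-Asn-AMC; progress followed every 2 s for 30 min at 25 °C (ex 355, em 460 nm); kobs/[I] by nonlinear regression, corrected for substrate by factor 1.33.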

[2] = (§1) Inhibition of Schistosoma mansoni AE expressed in Pichia pastoris after 20 mins
Summary of the method: (§2)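 Recombinant AE zymogens expressed in Pichia pastoris; SmAE and TvAE1 autoactivated in 0.5 M sodium acetate, 4 mM DTT, pH 4.5, 37 °C, 3 h to overnight; IrAE used without activation. Buffer 0.1 M citrate phosphate, 4 mM DTT, pH 6.8 (SmAE, TvAE1) or pH 5.5 (IrAE). Inhibitor 2.0–0.0002 µM final, 20 min preincubation at room temperature; 10 µM final Cbz-Ala-Ala-Asn-AMC, 20 min; IC50 from RFU/min vs concentration.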

[3] = Inhibition of Trichomonas vaginalis G3 AE1 expressed in Pichia pastoris after 20 mins; summary of the method: as §2
Schistosoma mansoni [4] = test: as §1; summary of the method: as §2
[5] = Inhibition of Ixodes ricinus AE expressed in Pichia pastoris after 20 mins; summary of the method: as §2
[6] = Stability assessed as half life in citrate phosphate buffer at pH 6.8 in presence of dithiothreitol; format: physicochemical; conditions: citrate phosphate buffer with dithiothreitol
Legumain (Homo sapiens) = molecular target: T1, Legumain (Homo sapiens) (UniProt Q99538); test: Inhibition of human AE assessed as ratio of pseudo-first-order inhibition rate constant to inhibitor concentration
T1 sequence (whole entry): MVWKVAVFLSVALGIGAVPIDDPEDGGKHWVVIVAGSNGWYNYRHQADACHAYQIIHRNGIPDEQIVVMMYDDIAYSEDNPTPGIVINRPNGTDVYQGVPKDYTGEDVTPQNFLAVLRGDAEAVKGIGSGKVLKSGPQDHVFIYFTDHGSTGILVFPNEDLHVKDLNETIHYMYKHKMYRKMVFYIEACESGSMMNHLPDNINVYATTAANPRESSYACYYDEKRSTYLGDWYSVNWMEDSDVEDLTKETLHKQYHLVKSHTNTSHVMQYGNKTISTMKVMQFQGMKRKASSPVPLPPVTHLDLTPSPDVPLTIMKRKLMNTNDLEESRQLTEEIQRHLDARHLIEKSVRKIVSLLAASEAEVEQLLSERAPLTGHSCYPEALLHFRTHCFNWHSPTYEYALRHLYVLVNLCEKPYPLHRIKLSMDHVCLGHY
Summary of the method: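 Human AE; inhibitor and substrate incubated at 25 °C in 20 mM citric acid, 60 mM Na2HPO4, 1 mM EDTA, 0.1% CHAPS, pH 5.8 before enzyme addition.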

Caspase-3 (Homo sapiens) = molecular target: T2, Caspase-3 (Homo sapiens) (UniProt P42574); test: Inhibition of caspase 3 assessed as ratio of pseudo-first-order inhibition rate constant to inhibitor concentration
T2 sequence (whole entry): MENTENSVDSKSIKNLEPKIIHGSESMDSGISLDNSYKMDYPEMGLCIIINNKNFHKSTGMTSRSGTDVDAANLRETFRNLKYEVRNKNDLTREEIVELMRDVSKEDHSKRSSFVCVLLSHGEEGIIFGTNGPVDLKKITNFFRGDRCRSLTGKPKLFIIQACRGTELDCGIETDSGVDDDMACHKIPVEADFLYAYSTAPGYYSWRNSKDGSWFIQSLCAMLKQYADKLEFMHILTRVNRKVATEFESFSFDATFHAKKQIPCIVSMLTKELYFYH
Summary of the method: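 Caspase-3 (1 nM final) preactivated 10 min at 37 °C in 40 mM Pipes, 200 mM NaCl, 0.2% CHAPS, 20% sucrose mixed 1:1 with 20 mM DTT, pH 7.2; enzyme added to inhibitor plus Ac-Asp-Glu-Val-Asp-AMC; progress curves 20 min at 37 °C (ex 360, em 465 nm); duplicates; rates corrected for substrate (KM 9.7 µM).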

[7] = molecular target: Cathepsin B (Homo sapiens) (UniProt P07858); test: Inhibition of cathepsin B assessed as ratio of pseudo-first-order inhibition rate constant to inhibitor concentration
Caspase-8 (Homo sapiens) = Caspase-8 (Homo sapiens) (UniProt Q14790); test: Inhibition of caspase 8 assessed as ratio of pseudo-first-order inhibition rate constant to inhibitor concentration
Summary of the method: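 Caspase-8 at 50 nM final, assayed in the same Pipes/NaCl/CHAPS/sucrose/DTT buffer, pH 7.2, 37 °C with Ac-Asp-Glu-Val-Asp-AMC by the progress curve method; inhibitor stocks 5 × 10^-3 to 2.42 × 10^-6 M in DMSO; rates corrected for substrate using KM 6.79 µM.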

[8] = molecular target: Lys-gingipain HG66 (Porphyromonas gingivalis) (UniProt P72197); test: Inhibition of Porphyromonas gingivalis gingipain K assessed as ratio of pseudo-first-order inhibition rate constant to inhibitor concentration
Summary of the method: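 Gingipain K diluted to 4.61 nM in 0.2 M Tris-HCl, 0.1 M NaCl, 5 mM CaCl2, 2 mM DTT, pH 8.0 and incubated with inhibitor (DMSO) at room temperature; aliquots taken at intervals into buffer with Suc-Ala-Phe-Lys-AMC; fluorescence at 465 nm; pseudo-first-order kinetics.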

Papain (Carica papaya) = molecular target: T3, Papain (Carica papaya) (UniProt P00784); test: Inhibition of papain assessed as ratio of pseudo-first-order inhibition rate constant to inhibitor concentration
T3 sequence (whole entry): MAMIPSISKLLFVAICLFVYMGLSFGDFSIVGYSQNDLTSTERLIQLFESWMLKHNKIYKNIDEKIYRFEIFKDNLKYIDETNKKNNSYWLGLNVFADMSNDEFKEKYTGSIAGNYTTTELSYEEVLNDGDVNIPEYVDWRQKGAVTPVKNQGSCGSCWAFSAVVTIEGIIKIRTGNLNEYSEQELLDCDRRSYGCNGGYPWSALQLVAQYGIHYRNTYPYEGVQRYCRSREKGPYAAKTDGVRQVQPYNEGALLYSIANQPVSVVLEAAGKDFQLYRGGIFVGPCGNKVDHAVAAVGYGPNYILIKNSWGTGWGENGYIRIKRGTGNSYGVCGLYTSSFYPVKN
Summary of the method: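 Papain, about 0.29 mg/mL, incubated with inhibitor in 50 mM Hepes, 2.5 mM DTT, 2.5 mM EDTA, pH 7.5; aliquots taken over time into 53.7 µM Cbz-Phe-Arg-pNA; p-nitroanilide release read at 405 nm at room temperature; pseudo-first-order inactivation kinetics.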

Caspase-6 (Homo sapiens) = molecular target: T4, Caspase-6 (Homo sapiens) (UniProt P55212); test: Inhibition of caspase 6 assessed as ratio of pseudo-first-order inhibition rate constant to inhibitor concentration
T4 sequence (whole entry): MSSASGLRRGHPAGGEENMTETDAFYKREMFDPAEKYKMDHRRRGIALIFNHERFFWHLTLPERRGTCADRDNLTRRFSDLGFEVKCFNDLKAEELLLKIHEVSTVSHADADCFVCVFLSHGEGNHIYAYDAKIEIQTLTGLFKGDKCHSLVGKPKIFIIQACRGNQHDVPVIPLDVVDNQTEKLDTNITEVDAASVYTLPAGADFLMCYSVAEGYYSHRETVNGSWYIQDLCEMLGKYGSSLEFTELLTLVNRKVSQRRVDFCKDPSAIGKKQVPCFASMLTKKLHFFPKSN
Summary of the method: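 Caspase-6 at 5 nM final, assayed in the same Pipes/NaCl/CHAPS/sucrose/DTT buffer, pH 7.2, 37 °C with Ac-Asp-Glu-Val-Asp-AMC by the progress curve method; inhibitor stocks 5 × 10^-3 to 2.42 × 10^-6 M in DMSO; rates corrected for substrate using KM 236.35 µM.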

[9] = molecular target: T5, Calpain-1 catalytic subunit (Homo sapiens) (UniProt P07384); test: Inhibition of calpain 1 assessed as ratio of pseudo-first-order inhibition rate constant to inhibitor concentration
T5 sequence (whole entry): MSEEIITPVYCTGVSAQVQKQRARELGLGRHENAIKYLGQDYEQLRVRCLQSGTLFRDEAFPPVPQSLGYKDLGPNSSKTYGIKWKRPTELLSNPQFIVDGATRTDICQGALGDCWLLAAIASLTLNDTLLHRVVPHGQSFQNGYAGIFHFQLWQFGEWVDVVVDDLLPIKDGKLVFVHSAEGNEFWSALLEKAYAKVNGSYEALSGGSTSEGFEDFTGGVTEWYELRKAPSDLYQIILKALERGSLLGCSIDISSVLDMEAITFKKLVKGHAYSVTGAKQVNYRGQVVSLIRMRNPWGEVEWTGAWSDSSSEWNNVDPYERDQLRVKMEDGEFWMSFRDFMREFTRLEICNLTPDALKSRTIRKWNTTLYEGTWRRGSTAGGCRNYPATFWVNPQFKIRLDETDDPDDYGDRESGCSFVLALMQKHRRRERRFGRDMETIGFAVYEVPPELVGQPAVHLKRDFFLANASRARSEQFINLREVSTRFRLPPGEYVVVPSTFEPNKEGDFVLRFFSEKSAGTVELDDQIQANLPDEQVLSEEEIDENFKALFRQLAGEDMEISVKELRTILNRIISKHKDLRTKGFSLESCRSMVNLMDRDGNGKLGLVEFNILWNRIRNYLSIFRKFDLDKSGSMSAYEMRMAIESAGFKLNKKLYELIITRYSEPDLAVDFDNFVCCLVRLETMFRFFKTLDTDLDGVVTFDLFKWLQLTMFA

[10] = molecular target: T6, Clostripain (Clostridium histolyticum) (UniProt P09870); test: Inhibition of sClostridium histolyticum clostripain assessed as ratio of pseudo-first-order inhibition rate constant to inhibitor concentration; conditions: Hathewaya histolytica
T6 sequence (whole entry): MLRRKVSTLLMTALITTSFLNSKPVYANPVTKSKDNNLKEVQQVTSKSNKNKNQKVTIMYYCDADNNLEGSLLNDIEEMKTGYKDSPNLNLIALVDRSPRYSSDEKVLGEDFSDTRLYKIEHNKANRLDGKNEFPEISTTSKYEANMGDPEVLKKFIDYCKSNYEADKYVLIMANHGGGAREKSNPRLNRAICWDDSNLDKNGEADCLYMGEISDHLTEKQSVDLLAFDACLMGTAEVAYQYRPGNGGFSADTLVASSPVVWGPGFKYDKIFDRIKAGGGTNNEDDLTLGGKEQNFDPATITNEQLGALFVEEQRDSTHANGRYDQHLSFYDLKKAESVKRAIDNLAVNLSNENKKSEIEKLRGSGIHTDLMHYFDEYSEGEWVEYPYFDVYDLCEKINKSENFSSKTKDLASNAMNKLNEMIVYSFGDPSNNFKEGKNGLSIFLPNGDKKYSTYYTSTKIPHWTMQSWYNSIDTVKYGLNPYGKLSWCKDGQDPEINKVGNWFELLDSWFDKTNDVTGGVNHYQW
Summary of the method: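 Clostripain activated in 8 mM DTT, then incubated with inhibitor (DMSO) in 20 mM Tris-HCl, 10 mM CaCl2, 0.005% Brij 35, 2 mM DTT, pH 7.6; aliquots taken at intervals into buffer with Cbz-Phe-Arg-AMC; fluorescence at 465 nm; pseudo-first-order kinetics.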

SMILES: CCOC(=O)[C@H]1O[C@@H]1C(=O)N(CC(N)=O)NC(=O)[C@H](C)NC(=O)[C@H](C)NC(=O)OCc1ccccc1
Ratio (Sus scrofa): 43000 M⁻¹ s⁻¹
Ratio (Schistosoma mansoni [1]): 17400 M⁻¹ s⁻¹
pIC50 [2]: 7.28

SMILES: C[C@H](NC(=O)OCc1ccccc1)C(=O)N[C@@H](C)C(=O)NN(CC(N)=O)C(=O)CCl
Ratio (Sus scrofa): 139000 M⁻¹ s⁻¹

SMILES: C[C@H](NC(=O)OCc1ccccc1)C(=O)N[C@@H](C)C(=O)NN(CC(N)=O)C(=O)COC(=O)c1ccccc1
Ratio (Sus scrofa): 13 M⁻¹ s⁻¹

SMILES: Cc1ccc(C)c(C(=O)OCC(=O)[C@H](CC(N)=O)NC(=O)OCc2ccccc2)c1
Ratio (Legumain (Homo sapiens)): 109000 M⁻¹ s⁻¹

SMILES: C=CCOC(=O)/C=C/C(CC(N)=O)NC(=O)[C@H](C)NC(=O)[C@H](C)NC(=O)OCc1ccccc1 (stereo partly specified)
Ratio (Sus scrofa): 776 M⁻¹ s⁻¹

Now from value to compound, other results behind:

pIC50 [3]: 5.10
SMILES: C/C=C/C=C/C(=O)N(CC(N)=O)NC(=O)[C@H](C)NC(=O)[C@H](C)NC(=O)OCc1ccccc1
Activity (Schistosoma mansoni [4]): inactive

pIC50 [3]: ≤ 5.00
SMILES: C[C@H](NC(=O)OCc1ccccc1)C(=O)N[C@@H](C)C(=O)NN(CC(N)=O)C(=O)/C=C/C(=O)c1ccccc1
pIC50 [5]: < 4.70
Activity (Schistosoma mansoni [4]): inactive

pIC50 [3]: 8.30
half-life [6]: 2.5 min
SMILES: C[C@H](NC(=O)OCc1ccccc1)C(=O)N[C@@H](C)C(=O)NN(CC(N)=O)C(=O)/C=C/C(=O)OCc1ccccc1
pIC50 [5]: > 9.00

pIC50 [3]: 5.70
SMILES: CCN(CC)C(=O)/C=C/C(=O)N(CC(N)=O)NC(=O)[C@H](C)NC(=O)[C@H](C)NC(=O)OCc1ccccc1
pIC50 [5]: 5.57
Ratio (Schistosoma mansoni [1]): 17400 M⁻¹ s⁻¹
Activity (Schistosoma mansoni [4]): inactive

Activity (Caspase-3 (Homo sapiens)): inactive
Activity [7]: inactive
Activity (Caspase-8 (Homo sapiens)): inactive
Ratio [8]: 1 M⁻¹ s⁻¹
pIC50 [3]: 7.30
Activity (Papain (Carica papaya)): inactive
Activity (Caspase-6 (Homo sapiens)): inactive
Activity [9]: inactive
Activity [10]: inactive
SMILES: C[C@H](NC(=O)OCc1ccccc1)C(=O)N[C@@H](C)C(=O)NN(CC(N)=O)C(=O)/C=C/C(=O)N1CCc2ccccc21
pIC50 [5]: 7.74
pIC50 [2]: 7.15

Activity (Caspase-3 (Homo sapiens)): inactive
Activity [7]: inactive
Activity (Caspase-8 (Homo sapiens)): inactive
Activity [8]: inactive
pIC50 [3]: 8.00
Ratio (Papain (Carica papaya)): 12 M⁻¹ s⁻¹
Activity (Caspase-6 (Homo sapiens)): inactive
Activity [9]: inactive
Activity [10]: inactive
SMILES: C[C@H](NC(=O)OCc1ccccc1)C(=O)N[C@@H](C)C(=O)NN(CC(N)=O)C(=O)/C=C/C(=O)NCCc1ccccc1
pIC50 [5]: 6.46
pIC50 [2]: 6.22
